An excerpt weighted towards active compounds, which were near 2.3% of everything screened.
ADAM17 inh – inhibitors of human ADAM17; P78536; recombinant ADAM17, EDANS/DABCYL FRET peptide cleavage; inhibition, % at 6.95 µM; 370,000 tested, 0.83% active; AID 720648;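 active = inhibition above the mean of compounds lying between control limits plus 3 SD, set per campaign, cut at about 8.5% in these data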;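 also: 0% = DMSO-only wells as the low control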
PLC-beta3 inh – PLC-beta3 (human) inhibition, primary screen; inhibition, % at 12.2 µM; Purified PLC-beta3, fluorogenic substrate, fluorescence; 370,000 tested, 0.18% active; AID 720704; Q01970; in the data active = inhibition above about 11%;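 also: 0% = median of compound wells on plate and 100% = full blocker control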
Tn6 DDE FP – inhibitors of Tn6 peptide binding to human fibrin DD(E); AID 720509; 370,000 tested, 0.21% active; inhibition, % at 8.3 µM; Fibrin DD(E) TRITC-Tn6 fluorescence polarization displacement;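 active = inhibition above a per-campaign cutoff: mean of compounds within control limits plus 3 SD, cut at about 15% in these data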;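 also: 0% = median of all compound wells on the plate and 100% = blocking peptide control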
ADAM10 inh – inhibitors of human ADAM10; O14672; recombinant ADAM10, EDANS/DABCYL FRET peptide cleavage, 3 h; inhibition, % at 7 µM; 370,000 tested, 0.62% active; AID 720582;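 active = inhibition above a per-campaign cutoff equal to the mean of compounds falling between control-based bounds plus 3 SD, cut at about 20% in these data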;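 also: 0% = DMSO wells while the 100% control is not disclosed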
PLC-gamma1 inh – blocks human PLC-gamma1 enzyme activity | purified PLC-gamma1, fluorogenic substrate, fluorescence | AID 720700 | P19174 | inhibition, % at 12.2 µM | 370,000 tested, 0.84% active
Target sequence (P19174 whole entry, looked up): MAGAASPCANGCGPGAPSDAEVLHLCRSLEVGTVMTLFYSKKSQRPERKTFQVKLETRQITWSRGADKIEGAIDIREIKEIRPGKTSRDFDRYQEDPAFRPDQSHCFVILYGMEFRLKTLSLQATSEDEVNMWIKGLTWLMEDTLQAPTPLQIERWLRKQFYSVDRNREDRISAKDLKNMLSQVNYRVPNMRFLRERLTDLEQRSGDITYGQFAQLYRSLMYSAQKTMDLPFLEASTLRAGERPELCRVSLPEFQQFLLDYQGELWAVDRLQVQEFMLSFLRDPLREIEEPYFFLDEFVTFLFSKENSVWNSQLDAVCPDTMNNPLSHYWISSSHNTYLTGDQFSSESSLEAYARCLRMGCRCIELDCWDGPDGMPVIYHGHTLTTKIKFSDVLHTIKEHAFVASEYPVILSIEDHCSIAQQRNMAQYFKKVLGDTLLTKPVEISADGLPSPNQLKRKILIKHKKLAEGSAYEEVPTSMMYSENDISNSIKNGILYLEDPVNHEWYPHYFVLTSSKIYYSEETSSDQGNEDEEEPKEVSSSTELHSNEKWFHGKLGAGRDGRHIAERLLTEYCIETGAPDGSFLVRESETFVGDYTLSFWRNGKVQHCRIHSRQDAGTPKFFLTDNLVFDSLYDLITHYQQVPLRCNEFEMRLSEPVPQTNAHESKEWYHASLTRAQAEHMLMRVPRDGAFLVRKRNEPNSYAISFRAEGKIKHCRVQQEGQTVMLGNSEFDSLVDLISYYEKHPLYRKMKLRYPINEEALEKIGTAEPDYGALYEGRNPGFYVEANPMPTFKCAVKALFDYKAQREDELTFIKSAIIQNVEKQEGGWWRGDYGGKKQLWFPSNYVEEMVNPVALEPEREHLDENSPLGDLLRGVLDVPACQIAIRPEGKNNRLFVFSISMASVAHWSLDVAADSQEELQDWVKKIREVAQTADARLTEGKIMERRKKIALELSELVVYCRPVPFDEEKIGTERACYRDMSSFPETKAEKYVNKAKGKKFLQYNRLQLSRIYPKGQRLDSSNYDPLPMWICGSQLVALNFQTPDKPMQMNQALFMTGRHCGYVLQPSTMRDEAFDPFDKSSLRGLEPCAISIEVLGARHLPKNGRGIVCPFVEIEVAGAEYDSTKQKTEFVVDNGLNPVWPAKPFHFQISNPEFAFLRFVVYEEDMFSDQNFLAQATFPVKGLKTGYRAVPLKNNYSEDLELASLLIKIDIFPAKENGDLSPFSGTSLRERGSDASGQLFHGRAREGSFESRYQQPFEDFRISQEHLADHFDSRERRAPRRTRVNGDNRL
Tn7 DDE FP – DD(E)-Tn7 binding inhibition, primary FP screen | P02675 | FP displacement of FITC-Tn7 peptide from fibrin DD(E); 0% = median of compound wells per plate | inhibition, % at 8.3 µM | 370,000 tested, 0.13% active;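 active = inhibition above the mean of compounds falling within the control limits plus 3 SD of them, cut at about 14% in these data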;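 also: 0% = plate median of compound wells and 100% = 10 µM Aha-Tn7 peptide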
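Assay system: Fibrin-DD(E) protein isolated from polymerized human fibrin clots; read-out basis: percent inhibition; medium: Tris/NaCl/CaCl2 buffer, pH 7.8; signal: FP measurement; incubation: 10 min plus 3 h, room temperature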
PLCgamma1 ctr – inhibits human PLC-gamma1 in PLC-beta3 counter-screen | purified PLC-gamma1, fluorogenic substrate, fluorescence | 3,300 tested, 3.1% active | shares compounds with PLC-gamma1 inh | inhibition, % at 12.3 µM | AID 743258
PLCb3 confirm – human PLC-beta3 inhibition, confirmation | purified PLC-beta3, fluorogenic substrate fluorescence | inhibition, % at 12.3 µM | AID 743261 | 3,300 tested, 1% active | shares compounds with PLC-gamma1 inh; in the data active = inhibition above about 11%
* hit, by the source's call. Rule as the data show it, unless noted: active = inhibition above about 9.5%; inactive = the rest.

Results for COc1cccc2c1C(=O)C=C(C)C2=O ?
ADAM17 inh: -1; PLC-beta3 inh: -25; Tn6 DDE FP: -8; ADAM10 inh: -6; PLC-gamma1 inh: -31; Tn7 DDE FP: -3

What do the screens show for `Cc1cc(C)c2c(c1)/C(=N/NS(=O)(=O)c1ccccc1)CCC2`?
ADAM17 inh: -7; PLC-beta3 inh: 11*; Tn6 DDE FP: -12; ADAM10 inh: -6; PLC-gamma1 inh: 0; Tn7 DDE FP: 5; PLCgamma1 ctr: 3; PLCb3 confirm: -1

What do the screens show for `CCCNC(=O)NC(C(=O)OC)C12CC3CC(CC(C3)C1)C2` (centres undefined)?
ADAM17 inh: 1; PLC-beta3 inh: 6; Tn6 DDE FP: 6; ADAM10 inh: 4; PLC-gamma1 inh: 11*; Tn7 DDE FP: -1; PLCgamma1 ctr: 0; PLCb3 confirm: 0

Results for Cc1cccc(N(C)C(=O)C2CCCN2S(=O)(=O)c2cccc3nsnc23)c1 (centres undefined) ?
ADAM17 inh: 1; PLC-beta3 inh: 10; Tn6 DDE FP: 0; ADAM10 inh: 10; PLC-gamma1 inh: 10*; Tn7 DDE FP: 1; PLCgamma1 ctr: -5; PLCb3 confirm: 0

Results for COc1cccc(-c2cc(C(=O)Nc3ccncc3)c3ccccc3n2)c1 ?
ADAM17 inh: -2; PLC-beta3 inh: -62; Tn6 DDE FP: -1; ADAM10 inh: -3; PLC-gamma1 inh: -41; Tn7 DDE FP: -1

Results for COc1ccc(Oc2c(Cl)cnn(-c3ccc(C(C)C)c(C)c3)c2=O)cc1 ?
ADAM17 inh: -1; PLC-beta3 inh: -5; Tn6 DDE FP: 4; ADAM10 inh: 1; PLC-gamma1 inh: -2; Tn7 DDE FP: 1

How did Cc1ccc(OCC(=O)Nc2cc(S(=O)(=O)N3CCCCC3)ccc2C)c([N+](=O)[O-])n1 do in these assays?
ADAM17 inh: -8; PLC-beta3 inh: 1; Tn6 DDE FP: -5; ADAM10 inh: -4; PLC-gamma1 inh: 10*; Tn7 DDE FP: 4; PLCgamma1 ctr: -4; PLCb3 confirm: -1

What do the screens show for `CCC[C@H]1[C@@H](OC(=O)N2CCN(c3ccccc3)CC2)CC[C@@]23CCCN2C(=O)CCC[C@@H]13`?
ADAM17 inh: -1; PLC-beta3 inh: 3; Tn6 DDE FP: 4; ADAM10 inh: -1; PLC-gamma1 inh: -2; Tn7 DDE FP: -1

What do the screens show for `OCCCn1c(C2CCCN2c2nc(-c3ccc(F)cc3)cs2)nc2cc(C(F)(F)F)ccc21` (centres undefined)?
ADAM17 inh: 5; PLC-beta3 inh: 5; Tn6 DDE FP: -8; ADAM10 inh: 12; PLC-gamma1 inh: 4; Tn7 DDE FP: -4

How did COC(=O)[C@]12C[C@H](CC(=O)N3CCCCC3)C(=O)N(CCc3ccc(OC)c(OC)c3)C1=C[C@H](C1CCCC1)O[C@@H]2C do in these assays?
ADAM17 inh: 3; PLC-beta3 inh: 6; Tn6 DDE FP: -5; ADAM10 inh: 6; PLC-gamma1 inh: 0; Tn7 DDE FP: 2

What do the screens show for `Cc1ccc(S(=O)(=O)NCC2CCC(C(=O)NCc3cccs3)CC2)cc1` (centres undefined)?
ADAM17 inh: 2; PLC-beta3 inh: 2; Tn6 DDE FP: -2; ADAM10 inh: 7; PLC-gamma1 inh: 3; Tn7 DDE FP: -3

Results for COc1ccc(NS(=O)(=O)c2cccc(C(=O)NNC(=O)COc3ccccc3)c2)cc1 ?
ADAM17 inh: 1; PLC-beta3 inh: -3; Tn6 DDE FP: -5; ADAM10 inh: -11; PLC-gamma1 inh: 9.6*; Tn7 DDE FP: -3; PLCgamma1 ctr: -8; PLCb3 confirm: -260

Results for Cc1ccc2nc3n(c(=O)c2c1)-c1ccccc1C(=O)NC3Cc1ccc(O)cc1 (centres undefined) ?
ADAM17 inh: 8; PLC-beta3 inh: 5; Tn6 DDE FP: -6; ADAM10 inh: 12; PLC-gamma1 inh: 10*; Tn7 DDE FP: -8; PLCgamma1 ctr: -6; PLCb3 confirm: -7

How did O=[N+]([O-])c1ccccc1S(=O)(=O)N1CCc2ccccc2C1 do in these assays?
ADAM17 inh: 3; PLC-beta3 inh: 12*; Tn6 DDE FP: -1; ADAM10 inh: 8; PLC-gamma1 inh: 2; Tn7 DDE FP: -3; PLCgamma1 ctr: -6; PLCb3 confirm: -2

Results for C=CCN(Cc1ccc2c(c1)OCO2)C(C#Cc1ccccc1)c1ccccc1C(F)(F)F (centres undefined) ?
ADAM17 inh: -5; PLC-beta3 inh: -3; Tn6 DDE FP: 3; ADAM10 inh: -8; PLC-gamma1 inh: -3; Tn7 DDE FP: -1

What do the screens show for `Cc1ccc(C(C)C)c(OCC(O)CN2CC(C)OC(C)C2)c1` (centres undefined)?
ADAM17 inh: -5; PLC-beta3 inh: -1; Tn6 DDE FP: 8; ADAM10 inh: -1; PLC-gamma1 inh: 15*; Tn7 DDE FP: -2; PLCgamma1 ctr: 0; PLCb3 confirm: -3

What do the screens show for `O=C(COC(=O)C1CCN(c2ccc(C(F)(F)F)cn2)CC1)Nc1ccc(Cl)cn1`?
ADAM17 inh: 0; PLC-beta3 inh: -5; Tn6 DDE FP: 1; ADAM10 inh: 3; PLC-gamma1 inh: -3; Tn7 DDE FP: -6

What do the screens show for `COc1ccccc1COC(=O)c1cccc(S(=O)(=O)N2CCCC2)c1`?
ADAM17 inh: 2; PLC-beta3 inh: 11*; Tn6 DDE FP: -4; ADAM10 inh: 7; PLC-gamma1 inh: 10*; Tn7 DDE FP: -3; PLCgamma1 ctr: 11*; PLCb3 confirm: 14*

How did O=C(NCc1ccc(OC(F)(F)F)cc1)C1CCC(=O)N(C2CC2)C1 (centres undefined) do in these assays?
ADAM17 inh: 3; PLC-beta3 inh: -3; Tn6 DDE FP: -1; ADAM10 inh: -3; PLC-gamma1 inh: 11*; Tn7 DDE FP: 2; PLCgamma1 ctr: -1; PLCb3 confirm: 0

How did CCNC(=S)NNC(=O)CSc1nnc(-c2ccccc2)n1-c1ccc(Cl)cc1 do in these assays?
ADAM17 inh: -2; PLC-beta3 inh: 2; Tn6 DDE FP: -2; ADAM10 inh: 1; PLC-gamma1 inh: 0; Tn7 DDE FP: -5

What do the screens show for `c1ccc(CN2CCN(c3ncnc4sccc34)CC2)cc1`?
ADAM17 inh: 2; PLC-beta3 inh: -1; Tn6 DDE FP: 2; ADAM10 inh: 3; PLC-gamma1 inh: 5; Tn7 DDE FP: -6

How did CC(=O)Nc1ccc(OC(=O)c2ccc(Cl)cc2)cc1 do in these assays?
ADAM17 inh: 5; PLC-beta3 inh: 11*; Tn6 DDE FP: 5; ADAM10 inh: 9; PLC-gamma1 inh: 4; Tn7 DDE FP: -8; PLCgamma1 ctr: -9; PLCb3 confirm: -4

How did CC(C)OC(=O)c1ccc(N2C(=O)C3CC=CCC3C2=O)cc1 (centres undefined) do in these assays?
ADAM17 inh: -5; PLC-beta3 inh: 1; Tn6 DDE FP: 0; ADAM10 inh: 1; PLC-gamma1 inh: -1; Tn7 DDE FP: -2
